Assay results collected from several papers.
Each line is one published result; the experiments were not run side by side.
PTGIR: Prostacyclin receptor (PTGIR, Homo sapiens, UniProt P43119)
SETD7: Histone-lysine N-methyltransferase SETD7 (SETD7, Homo sapiens, UniProt Q8WTS6)
MMP2: 72 kDa type IV collagenase (MMP2, Homo sapiens, UniProt P08253)
UCHL1: Ubiquitin carboxyl-terminal hydrolase isozyme L1 (UCHL1, Homo sapiens, UniProt P09936)

Cc1ncc(C)n2nc(/C=C/c3nc(N4CCCC4)cc(N4CCOCC4)n3)nc12 — inhibition (PTGIR; cell-free assay; 10 µM): 22%
CC(C)=CCCC1(C)C=Cc2c(O)c3c(c(CC=C(C)C)c2O1)OC12C(=CC4CC1C(C)(C)OC2(C/C=C(/C)C(=O)O)C4O)C3=O (stereo not drawn) — inhibition (SETD7; cell-free assay; 10 µM): 11%
Cn1cc(-c2cccc(N3CCc4c(sc5c4CC(C)(C)C5)C3=O)c2CO)cc(Nc2ccncn2)c1=O — inhibition (G protein-coupled receptor kinase 6 (GRK6, Homo sapiens, UniProt P43250); enzyme activity, inhibitor; 1 µM): -1%
CN(C)C(=O)COC(=O)Cc1ccc(OC(=O)c2ccc(NC(=N)N)cc2)cc1 — inhibition (MMP2; enzyme activity, inhibitor; 10 µM): 83%
O=C(Nc1cccnn1)N1CCN([C@@H]2CCOc3cc(C(F)(F)F)ccc32)CC1 — inhibition (PTGIR; cell-free assay; 20 µM): -15%
N=C(N)c1ccc2cc(OC(=O)c3ccc(N=C(N)N)cc3)ccc2c1 — inhibition (UCHL1; enzyme activity, inhibitor; 10 µM): 0%
C[C@H](C(=O)N[C@H]1COc2ccccc2[C@@H]1S(C)(=O)=O)c1ccc(F)cc1 — inhibition (Coagulation factor X (F10, Homo sapiens, UniProt P00742); enzyme activity, inhibitor; 10 µM): -3%
COc1ccc(S(=O)(=O)N(CC(=O)NO)CC(C)C)cc1 — inhibition (MMP2; enzyme activity, inhibitor; 0.1 µM): 71%
CC(C)=CCC[C@]1(C)C=Cc2c(O)c3c(c(CC=C(C)C)c2O1)O[C@]12C(=C[C@@H]4C[C@H]1C(C)(C)O[C@@]2(C/C=C(/C)C(=O)O)C4=O)C3=O — inhibition (SETD7; cell-free assay; 10 µM): -5%
Cn1cc(-c2cc(F)cc(N3CCn4c(cc5c4CCCC5)C3=O)c2CO)cc(Nc2ccc(N3CCN(C4COC4)CC3)cn2)c1=O — inhibition (G protein-coupled receptor kinase 5 (GRK5, Homo sapiens, UniProt P34947); enzyme activity, inhibitor; 0.1 µM): 4%
CCN(CC)CCCC[C@H](NC(=O)[C@H](CC(C)C)NC(=O)[C@H](C)NC(=O)[C@H](Cc1ccccc1)NC(=O)c1ccc(C(C)(C)C)cc1)C(=O)N[C@@H](CO)C(=O)OC — inhibition (Beta-2 adrenergic receptor (ADRB2, Homo sapiens, UniProt P07550); ligand displacement, radioligand; 10 µM): -1%
CC(C)C[C@H](NC(=O)[C@H](Cc1ccccc1)NC(=O)c1cnccn1)B(O)O — inhibition (Lysosomal protective protein (CTSA, Homo sapiens, UniProt P10619); cell-free assay, inhibitor; 33 µM): 32.4%
C#Cc1n[nH]c2c(-c3cn([C@@H](C)c4ccccn4)c(=O)[nH]c3=O)cc(F)cc12 — inhibition (Casein kinase I isoform gamma-1 (CSNK1G1, Homo sapiens, UniProt Q9HCP0); enzyme activity, inhibitor; 0.1 µM): 2.6%
CN1CCN(c2nc(N)c3ccccc3n2)CC1 — inhibition (Neuronal acetylcholine receptor subunit alpha-7 (CHRNA7, Homo sapiens, UniProt P36544); ligand displacement, radioligand; 0.1 µM): 31.9%
CCOC(=O)c1ccc(OC(=O)CCCCCNC(=N)N)cc1 — inhibition (UCHL1; enzyme activity, inhibitor; 10 µM): 5%
